Source: ChEMBL document CHEMBL5058577, “EUbOPEN Chemogenomics Library 2 (Multiplex)” (2022)

Tested on: HEK-293T
Assay: Multiplex assay against HEK293T
Assay type: toxicity, cell-based
Settings: human
Summary of the method: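 Cells stained live at seeding with Hoechst33342, BioTracker Green Microtubule Cytoskeleton Dye, MitoTracker Red and Annexin V Alexa Fluor 680 were imaged on a CQ1 microscope at 37°C and 5% CO2 after compound addition. Their classification by CellPathfinder machine-learning gating ran from Hoechst high-intensity objects versus normal cells, to healthy, pyknosed or fragmented nuclei among normal cells, to mitotic or apoptotic among pyknosed cells. Tubulin, mitochondrial-mass and membrane-permeability phenotypes are per cents of healthy-nucleus cells.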

[1] = 12 h, 1 µM, compound concentration 1 uM, replicate 1
[2] = 12 h, 1 µM, compound concentration 1 uM, replicate 2
[3] = 12 h, 10 µM, compound concentration 10 uM, replicate 1
[4] = 12 h, 10 µM, compound concentration 10 uM, replicate 2
[5] = 24 h, 1 µM, compound concentration 1 uM, replicate 1
[6] = 24 h, 1 µM, compound concentration 1 uM, replicate 2
[7] = 24 h, 10 µM, compound concentration 10 uM, replicate 1
[8] = 24 h, 10 µM, compound concentration 10 uM, replicate 2
[9] = 48 h, 1 µM, compound concentration 1 uM, replicate 1
[10] = 48 h, 1 µM, compound concentration 1 uM, replicate 2
[11] = 48 h, 10 µM, compound concentration 10 uM, replicate 1
[12] = 48 h, 10 µM, compound concentration 10 uM, replicate 2

Question: With `Cc1cc(O)c(-c2ccc([C@@H](C)CN(C)C)cc2)c2c1[nH]c(=O)c1sccc12` as the molecule, how does the “Population Apoptotic (%)” value [1] read?
Answer: 63%

Question: And the “Population Fragmented Nuclei (%)” value [1]?
Answer: 14%

Question: And the “Population Healthy Nuclei (%)” value [1]?
Answer: 49%

Question: And the “Population Hoechst High Intensity Objects (%)” value [1]?
Answer: 27%

Question: What about the “Population Membrane Permeable-Phenotype (%)” value [1] of the same molecule?
Answer: 0%

Question: And the “Population Mitochondria Different-Phenotype (%)” value [1]?
Answer: 90%

Question: And the “Population Mitotic Cells (%)” value [1]?
Answer: 36%

Question: What about the “Population Normal (%)” value [1] of the same molecule?
Answer: 72%

Question: What about the “Population Pyknosed Nuclei (%)” value [1] of the same molecule?
Answer: 36%

Question: And the “Population Tubulin-Different-Phenotype (%)” value [1]?
Answer: 78%

Question: And the “Total Cell Count” value [1]?
Answer: 209

Question: What about the “Population Apoptotic (%)” value [2] of the same molecule?
Answer: 59%

Question: And the “Population Fragmented Nuclei (%)” value [2]?
Answer: 8%

Question: And the “Population Healthy Nuclei (%)” value [2]?
Answer: 66%

Question: And the “Population Hoechst High Intensity Objects (%)” value [2]?
Answer: 28%

Question: And the “Population Membrane Permeable-Phenotype (%)” value [2]?
Answer: 1%

Question: What about the “Population Mitochondria Different-Phenotype (%)” value [2] of the same molecule?
Answer: 91%

Question: What about the “Population Mitotic Cells (%)” value [2] of the same molecule?
Answer: 40%

Question: What about the “Population Normal (%)” value [2] of the same molecule?
Answer: 71%

Question: What about the “Population Pyknosed Nuclei (%)” value [2] of the same molecule?
Answer: 25%

Question: What about the “Population Tubulin-Different-Phenotype (%)” value [2] of the same molecule?
Answer: 74%

Question: What about the “Total Cell Count” value [2] of the same molecule?
Answer: 207

Question: And the “Population Apoptotic (%)” value [3]?
Answer: 53%

Question: What about the “Population Fragmented Nuclei (%)” value [3] of the same molecule?
Answer: 6%

Question: And the “Population Healthy Nuclei (%)” value [3]?
Answer: 44%

Question: And the “Population Hoechst High Intensity Objects (%)” value [3]?
Answer: 41%

Question: And the “Population Membrane Permeable-Phenotype (%)” value [3]?
Answer: 0%

Question: What about the “Population Mitochondria Different-Phenotype (%)” value [3] of the same molecule?
Answer: 100%

Question: And the “Population Mitotic Cells (%)” value [3]?
Answer: 46%

Question: And the “Population Normal (%)” value [3]?
Answer: 58%

Question: What about the “Population Pyknosed Nuclei (%)” value [3] of the same molecule?
Answer: 48%

Question: And the “Population Tubulin-Different-Phenotype (%)” value [3]?
Answer: 60%

Question: And the “Total Cell Count” value [3]?
Answer: 268

Question: What about the “Population Apoptotic (%)” value [4] of the same molecule?
Answer: 70%

Question: And the “Population Fragmented Nuclei (%)” value [4]?
Answer: 7%

Question: What about the “Population Healthy Nuclei (%)” value [4] of the same molecule?
Answer: 60%

Question: What about the “Population Hoechst High Intensity Objects (%)” value [4] of the same molecule?
Answer: 28%

Question: And the “Population Mitochondria Different-Phenotype (%)” value [4]?
Answer: 94%

Question: And the “Population Mitotic Cells (%)” value [4]?
Answer: 29%

Question: What about the “Population Normal (%)” value [4] of the same molecule?
Answer: 71%

Question: And the “Population Pyknosed Nuclei (%)” value [4]?
Answer: 31%

Question: And the “Population Tubulin-Different-Phenotype (%)” value [4]?
Answer: 72%

Question: What about the “Total Cell Count” value [4] of the same molecule?
Answer: 195

Question: And the “Population Apoptotic (%)” value [5]?
Answer: 65%

Question: What about the “Population Fragmented Nuclei (%)” value [5] of the same molecule?
Answer: 9%

Question: And the “Population Healthy Nuclei (%)” value [5]?
Answer: 60%

Question: What about the “Population Hoechst High Intensity Objects (%)” value [5] of the same molecule?
Answer: 21%

Question: And the “Population Membrane Permeable-Phenotype (%)” value [5]?
Answer: 0%

Question: What about the “Population Mitochondria Different-Phenotype (%)” value [5] of the same molecule?
Answer: 89%

Question: What about the “Population Mitotic Cells (%)” value [5] of the same molecule?
Answer: 34%

Question: And the “Population Normal (%)” value [5]?
Answer: 78%

Question: And the “Population Pyknosed Nuclei (%)” value [5]?
Answer: 30%

Question: What about the “Population Tubulin-Different-Phenotype (%)” value [5] of the same molecule?
Answer: 67%

Question: What about the “Total Cell Count” value [5] of the same molecule?
Answer: 230

Question: And the “Population Apoptotic (%)” value [6]?
Answer: 68%

Question: What about the “Population Healthy Nuclei (%)” value [6] of the same molecule?
Answer: 70%

Question: And the “Population Mitochondria Different-Phenotype (%)” value [6]?
Answer: 93%

Question: What about the “Population Mitotic Cells (%)” value [6] of the same molecule?
Answer: 31%

Question: And the “Population Pyknosed Nuclei (%)” value [6]?
Answer: 19%

Question: And the “Population Tubulin-Different-Phenotype (%)” value [6]?
Answer: 74%

Question: And the “Total Cell Count” value [6]?
Answer: 205

Question: And the “Population Apoptotic (%)” value [7]?
Answer: 73%

Question: And the “Population Fragmented Nuclei (%)” value [7]?
Answer: 8%

Question: And the “Population Healthy Nuclei (%)” value [7]?
Answer: 67%

Question: What about the “Population Hoechst High Intensity Objects (%)” value [7] of the same molecule?
Answer: 36%

Question: And the “Population Membrane Permeable-Phenotype (%)” value [7]?
Answer: 1%

Question: And the “Population Mitochondria Different-Phenotype (%)” value [7]?
Answer: 92%

Question: And the “Population Mitotic Cells (%)” value [7]?
Answer: 26%

Question: And the “Population Normal (%)” value [7]?
Answer: 63%

Question: And the “Population Pyknosed Nuclei (%)” value [7]?
Answer: 24%

Question: And the “Population Tubulin-Different-Phenotype (%)” value [7]?
Answer: 70%

Question: And the “Total Cell Count” value [7]?
Answer: 290

Question: And the “Population Apoptotic (%)” value [8]?
Answer: 85%

Question: And the “Population Fragmented Nuclei (%)” value [8]?
Answer: 7%

Question: And the “Population Healthy Nuclei (%)” value [8]?
Answer: 69%

Question: What about the “Population Hoechst High Intensity Objects (%)” value [8] of the same molecule?
Answer: 25%

Question: And the “Population Membrane Permeable-Phenotype (%)” value [8]?
Answer: 0%

Question: What about the “Population Mitochondria Different-Phenotype (%)” value [8] of the same molecule?
Answer: 93%

Question: What about the “Population Mitotic Cells (%)” value [8] of the same molecule?
Answer: 14%

Question: What about the “Population Normal (%)” value [8] of the same molecule?
Answer: 74%

Question: And the “Population Pyknosed Nuclei (%)” value [8]?
Answer: 23%

Question: What about the “Population Tubulin-Different-Phenotype (%)” value [8] of the same molecule?
Answer: 80%

Question: What about the “Total Cell Count” value [8] of the same molecule?
Answer: 203

Question: What about the “Population Apoptotic (%)” value [9] of the same molecule?
Answer: 86%

Question: And the “Population Fragmented Nuclei (%)” value [9]?
Answer: 13%

Question: And the “Population Healthy Nuclei (%)” value [9]?
Answer: 65%

Question: What about the “Population Hoechst High Intensity Objects (%)” value [9] of the same molecule?
Answer: 24%

Question: What about the “Population Membrane Permeable-Phenotype (%)” value [9] of the same molecule?
Answer: 0%

Question: And the “Population Mitochondria Different-Phenotype (%)” value [9]?
Answer: 90%

Question: And the “Population Mitotic Cells (%)” value [9]?
Answer: 13%

Question: What about the “Population Normal (%)” value [9] of the same molecule?
Answer: 75%

Question: What about the “Population Pyknosed Nuclei (%)” value [9] of the same molecule?
Answer: 20%

Question: And the “Population Tubulin-Different-Phenotype (%)” value [9]?
Answer: 76%

Question: And the “Total Cell Count” value [9]?
Answer: 249

Question: What about the “Population Apoptotic (%)” value [10] of the same molecule?
Answer: 69%

Question: And the “Population Fragmented Nuclei (%)” value [10]?
Answer: 16%

Question: And the “Population Healthy Nuclei (%)” value [10]?
Answer: 67%

Question: What about the “Population Hoechst High Intensity Objects (%)” value [10] of the same molecule?
Answer: 25%

Question: And the “Population Mitochondria Different-Phenotype (%)” value [10]?
Answer: 96%

Question: What about the “Population Mitotic Cells (%)” value [10] of the same molecule?
Answer: 30%

Question: What about the “Population Normal (%)” value [10] of the same molecule?
Answer: 74%

Question: And the “Population Pyknosed Nuclei (%)” value [10]?
Answer: 16%

Question: And the “Population Tubulin-Different-Phenotype (%)” value [10]?
Answer: 70%

Question: What about the “Total Cell Count” value [10] of the same molecule?
Answer: 212

Question: And the “Population Apoptotic (%)” value [11]?
Answer: 86%

Question: What about the “Population Fragmented Nuclei (%)” value [11] of the same molecule?
Answer: 15%

Question: And the “Population Healthy Nuclei (%)” value [11]?
Answer: 64%

Question: And the “Population Hoechst High Intensity Objects (%)” value [11]?
Answer: 40%

Question: What about the “Population Membrane Permeable-Phenotype (%)” value [11] of the same molecule?
Answer: 1%

Question: And the “Population Mitochondria Different-Phenotype (%)” value [11]?
Answer: 92%

Question: And the “Population Mitotic Cells (%)” value [11]?
Answer: 13%

Question: What about the “Population Normal (%)” value [11] of the same molecule?
Answer: 59%

Question: And the “Population Pyknosed Nuclei (%)” value [11]?
Answer: 20%

Question: And the “Population Tubulin-Different-Phenotype (%)” value [11]?
Answer: 54%

Question: And the “Total Cell Count” value [11]?
Answer: 298

Question: What about the “Population Apoptotic (%)” value [12] of the same molecule?
Answer: 87%

Question: And the “Population Fragmented Nuclei (%)” value [12]?
Answer: 13%

Question: And the “Population Healthy Nuclei (%)” value [12]?
Answer: 58%

Question: And the “Population Hoechst High Intensity Objects (%)” value [12]?
Answer: 34%

Question: And the “Population Membrane Permeable-Phenotype (%)” value [12]?
Answer: 0%

Question: What about the “Population Mitochondria Different-Phenotype (%)” value [12] of the same molecule?
Answer: 100%

Question: And the “Population Mitotic Cells (%)” value [12]?
Answer: 12%

Question: What about the “Population Normal (%)” value [12] of the same molecule?
Answer: 65%

Question: What about the “Population Pyknosed Nuclei (%)” value [12] of the same molecule?
Answer: 28%

Question: And the “Population Tubulin-Different-Phenotype (%)” value [12]?
Answer: 73%

Question: What about the “Total Cell Count” value [12] of the same molecule?
Answer: 223
